Measurements from ChEMBL document CHEMBL3739416, “Discovery of a marine-derived bis-indole alkaloid fascaplysin, as a new class of potent P-glycoprotein inducer and establishment of its structure-activity relationship” (Eur J Med Chem, 2016).
The source made the active and inactive calls. No cut-off for these calls is given here.

What was measured:
[1] = tested on: LS180; assay: Induction of P-glycoprotein in human LS180 cells assessed as accumulation of intracellular rhodamine-123 at 1 uM after 48 hrs by fluorescence assay relative to control; type: cell-based
In short: (§1)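 LS-180 colorectal cells, seeded at 2 × 10⁴ per well, were grown 24 h and then exposed to compound for 48 h, with 0.1% final DMSO. Rifampicin at 10 µM served as the reference inducer. Cells were held in HANKS buffer for 40 min, then loaded with Rh123 for 90 min and washed four times in cold PBS. Lysis was 1 h in 0.1% Triton X-100/0.2 N NaOH. Read-out was intracellular Rh123 per total protein, expressed as % of untreated control. Values are the mean ± SD of three experiments.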

[2] = Cytotoxicity against human LS180 cells assessed as cell viability at 10 uM after 48 hrs by MTT assay relative to control; type: cell-based; settings: read-out: Activity
In short: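 LS-180 cells were seeded at 1 × 10⁴ per well, allowed 24 h, then treated with compound. MTT dye was added 4 h before the end. Formazan was dissolved in DMSO and absorbance read at 570 nm. Viability was expressed relative to the untreated control, taken as 100%.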

[3] = tested on: LS180; assay: Induction of P-glycoprotein in human LS180 cells assessed as accumulation of intracellular rhodamine-123 at 5 uM after 48 hrs by fluorescence assay; type: cell-based; in short: as §1
[4] = tested on: LS180; assay: Induction of P-glycoprotein in human LS180 cells assessed as accumulation of intracellular rhodamine-123 at 125 nM after 48 hrs by fluorescence assay relative to control; type: cell-based; in short: as §1
[5] = tested on: LS180; assay: Induction of P-glycoprotein in human LS180 cells assessed as accumulation of intracellular rhodamine-123 at 62.5 nM after 48 hrs by fluorescence assay relative to control; type: cell-based; in short: as §1
[6] = tested on: LS180; assay: Induction of P-glycoprotein in human LS180 cells assessed as accumulation of intracellular rhodamine-123 at 250 nM after 48 hrs by fluorescence assay relative to control; type: cell-based; in short: as §1
[7] = tested on: LS180; assay: Induction of P-glycoprotein in human LS180 cells assessed as accumulation of intracellular rhodamine-123 at 500 nM after 48 hrs by fluorescence assay relative to control; type: cell-based; in short: as §1
[8] = tested on: LS180; assay: Induction of P-glycoprotein expression in human LS180 cells at 1 uM by Western blot analysis relative to control; type: cell-based
[9] = Thermodynamic aqueous solubility of the compound in water; type: physicochemical; settings: read-out: Therm_solubility
[10] = Thermodynamic aqueous solubility of the compound in phosphate buffer saline; type: physicochemical; settings: read-out: Therm_solubility
[11] = Thermodynamic aqueous solubility of the compound in stimulated gastric fluid; type: ADME; settings: simulated gastric fluid; read-out: Therm_solubility
[12] = Thermodynamic aqueous solubility of the compound in stimulated intestinal fluid; type: ADME; settings: simulated intestinal fluid; read-out: Therm_solubility
[13] = tested on: LS180; assay: Induction of P-glycoprotein in human LS180 cells assessed as accumulation of intracellular rhodamine-123 at 10 uM after 48 hrs by fluorescence assay relative to control; type: cell-based; in short: as §1
[14] = Cytotoxicity against HGF cells assessed as cell viability after 48 hrs by MTT assay; type: cell-based; settings: Homo sapiens
In short: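 Normal human gingival fibroblasts grown in MEM with 1% non-essential amino acids, 10% FCS, penicillin G and streptomycin at 37 °C, 5% CO2. Seeded at 1 × 10⁴ cells/well for 24 h, then compound-treated. MTT added 4 h before the end, formazan dissolved in DMSO, absorbance read at 570 nm. Viability expressed relative to untreated control set as 100%.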

Compound	Activity [1]	viability at 48 h, 10 µM [2]	Activity [3]	other results
O=C(c1ccccc1Cl)c1nccc2c1[nH]c1ccccc12	105%	89.4%	–	–
C[n+]1ccc2c([nH]c3ccccc32)c1C(=O)c1ccccc1F	79%	69.8%	–	–
O=C(c1ccc(Br)o1)N1CCc2c([nH]c3ccccc23)C1	–	–	inactive	–
O=C1c2c(Cl)cccc2-[n+]2ccc3c([nH]c4ccccc43)c21	59.2%	63.4%	–	–
O=C(c1cc(F)c(F)cc1Cl)c1nccc2c1[nH]c1ccccc12	112%	81.9%	–	–
O=C(c1ccc(C(F)(F)F)cc1)c1nccc2c1[nH]c1ccccc12	107%	106%	–	–
CN1CCN(C(=O)N2CCc3c([nH]c4ccccc34)C2)CC1	–	–	inactive	–
O=C(c1c[nH]c2ccccc12)N1CCc2c([nH]c3ccccc23)C1	–	–	inactive	–
Cc1ncsc1C(=O)N1CCc2c([nH]c3ccccc23)C1	–	–	inactive	–
O=C(c1cc(F)c(Cl)cc1Cl)c1nccc2c1[nH]c1ccccc12	106%	92.4%	–	–
O=C(c1ccccc1F)c1nccc2c1[nH]c1ccccc12	101%	98.4%	–	–
O=C(c1ccc(-c2cc(C(F)(F)F)ccc2Cl)o1)N1CCc2c([nH]c3ccccc23)C1	–	–	inactive	–
O=C(N1CCOCC1)N1CCc2c([nH]c3ccccc23)C1	–	–	inactive	–
O=C(c1c[nH]c2ccccc12)c1nccc2c1[nH]c1ccccc12	99.4%	78.7%	–	–
O=C(c1ccc2ccccc2n1)N1CCc2c([nH]c3ccccc23)C1	–	–	inactive	–
c1ccc2cc(CN3CCc4c([nH]c5ccccc45)C3)ccc2c1	–	–	inactive	–
c1ccc2c3c([nH]c2c1)CN(Cc1ccncc1)CC3	–	–	inactive	–
C[n+]1ccc2c([nH]c3ccccc32)c1C(=O)c1ccc(C(F)(F)F)cc1	78.5%	75.7%	–	–
O=C1c2ccc(Cl)cc2-[n+]2ccc3c([nH]c4ccccc43)c21	57.1%	66.2%	–	–
O=C(c1cc(Cl)ccc1Cl)c1nccc2c1[nH]c1ccccc12	103%	69.6%	–	–
C[n+]1ccc2c([nH]c3ccccc32)c1C(=O)c1ccccc1	75.2%	77.5%	–	–
C[n+]1ccc2c([nH]c3ccccc32)c1C(=O)c1ccccc1Cl	71.4%	69.7%	–	–
O=C(c1c(F)cccc1Cl)c1nccc2c1[nH]c1ccccc12	89.6%	60.1%	–	–
C[n+]1ccc2c([nH]c3ccccc32)c1C(=O)c1c[nH]c2ccccc12	77.6%	69.1%	–	–
Cc1ccsc1C(=O)N1CCc2c([nH]c3ccccc23)C1	–	–	inactive	–

Compound	Activity [1]	viability at 48 h, 10 µM [2]	Activity [3]	other results
O=C(c1ccc(Cl)c(Cl)c1Cl)c1nccc2c1[nH]c1ccccc12	104%	84.9%	–	–
O=C1c2cc(F)c(F)cc2-[n+]2ccc3c([nH]c4ccccc43)c21.[Cl-]	49.6%	63.5%	–	Activity [4]: 33.8%; Activity [5]: 35.5%; Activity [6]: 35.3%; Activity [7]: 30.6%; fold change (FC) [8]: 4; solubility thermodynamic [9]: > 1500 µg/mL; solubility thermodynamic [10]: 80 µg/mL; solubility thermodynamic [11]: 80 µg/mL; solubility thermodynamic [12]: < 5 µg/mL
COc1ccc(C(=O)c2nccc3c2[nH]c2ccccc23)c(OC)c1	108%	82.2%	–	–
Clc1ccc(CN2CCc3c([nH]c4ccccc34)C2)s1	–	–	inactive	–
O=C(c1cnccn1)N1CCc2c([nH]c3ccccc23)C1	–	–	inactive	–
O=C(c1ccc(-c2cccc([N+](=O)[O-])c2)o1)N1CCc2c([nH]c3ccccc23)C1	–	–	inactive	–
Cc1noc(C)c1CN1CCc2c([nH]c3ccccc23)C1	–	–	inactive	–
O=C1c2cc(F)c(Cl)cc2-[n+]2ccc3c([nH]c4ccccc43)c21	55.5%	36.8%	–	–
c1ccc2nc(CN3CCc4c([nH]c5ccccc45)C3)ccc2c1	–	–	inactive	–
O=C(c1cc2ccccc2o1)N1CCc2c([nH]c3ccccc23)C1	–	–	inactive	–
O=C1c2cc(Cl)ccc2-[n+]2ccc3c([nH]c4ccccc43)c21	58.7%	67.9%	–	–
O=C1NCCN1C(=O)N1CCc2c([nH]c3ccccc23)C1	–	–	inactive	–
O=C(c1ccccc1Br)c1nccc2c1[nH]c1ccccc12	105%	80.3%	–	–
c1ccc2[nH]c(CN3CCc4c([nH]c5ccccc45)C3)nc2c1	–	–	inactive	–
O=C(c1ccc([N+](=O)[O-])s1)N1CCc2c([nH]c3ccccc23)C1	–	–	inactive	–
C[n+]1ccc2c([nH]c3ccccc32)c1C(=O)c1ccccc1Br.[I-]	70.1%	69.1%	–	Activity [4]: 41.8%; Activity [5]: 80%; Activity [6]: 42.3%; Activity [7]: 33.6%; fold change (FC) [8]: 8; solubility thermodynamic [9]: 800 µg/mL; solubility thermodynamic [10]: 800 µg/mL; solubility thermodynamic [11]: 800 µg/mL; solubility thermodynamic [12]: 800 µg/mL
O=C(c1ccccc1)c1nccc2c1[nH]c1ccccc12	94.6%	67.5%	–	–
CO[C@H]1/C=C/O[C@@]2(C)Oc3c(C)c(O)c4c(O)c(c(/C=N/N5CCN(C)CC5)c(O)c4c3C2=O)NC(=O)/C(C)=C\C=C\[C@H](C)[C@H](O)[C@@H](C)[C@@H](O)[C@@H](C)[C@H](OC(C)=O)[C@@H]1C	–	–	–	Activity [13]: 67.1%
O=C(c1ccc(-c2ccccc2)cc1)N1CCc2c([nH]c3ccccc23)C1	–	–	inactive	–
O=C(c1ccc(Cl)cc1Cl)c1nccc2c1[nH]c1ccccc12	97.3%	98.8%	–	–
O=C1c2ccccc2-[n+]2ccc3c([nH]c4ccccc43)c21.[Cl-] [FASCAPLYSIN CHLORIDE]	57.6%	57.5%	–	Activity [4]: 39.3%; Activity [5]: 42.9%; Activity [6]: 43.7%; Activity [7]: 34.5%; IC50 [14]: 4 µM; solubility thermodynamic [9]: > 1500 µg/mL; solubility thermodynamic [10]: > 1500 µg/mL; solubility thermodynamic [11]: > 1500 µg/mL; solubility thermodynamic [12]: > 1500 µg/mL
O=[N+]([O-])c1ccc(CN2CCc3c([nH]c4ccccc34)C2)o1	–	–	inactive	–
c1ccc2c(CN3CCc4c([nH]c5ccccc45)C3)c3ccccc3cc2c1	–	–	inactive	–
O=C1c2ccc(Cl)c(Cl)c2-[n+]2ccc3c([nH]c4ccccc43)c21	57.8%	57.4%	–	–
